Tests used:
[1] = target: Tyrosine-protein kinase CSK (Homo sapiens, UniProt P41240); test: Inhibition of CSK in human HeLa cells lysate pre incubated for 15 mins followed by ATP acyl phosphate probe addition and measured after 10 mins by LC-MS/MS analysis; format: subcellular
[2] = target: Eukaryotic elongation factor 2 kinase (Homo sapiens, UniProt O00418); test: Inhibition of EEF2K in human HeLa cells lysate pre incubated for 15 mins followed by ATP acyl phosphate probe addition and measured after 10 mins by LC-MS/MS analysis; format: subcellular
[3] = Inhibition of HGK/MINK/TNIK in human HeLa cells lysate pre incubated for 15 mins followed by ATP acyl phosphate probe addition and measured after 10 mins by LC-MS/MS analysis; format: subcellular
[4] = target: Ribosomal protein S6 kinase alpha-3 (Homo sapiens, UniProt P51812); test: Inhibition of RSK2 in human HeLa cells lysate pre incubated for 15 mins followed by ATP acyl phosphate probe addition and measured after 10 mins by LC-MS/MS analysis; format: subcellular
[5] = target: Serine/threonine-protein kinase TAO2 (Homo sapiens, UniProt Q9UL54); test: Inhibition of TAO2 in human HeLa cells lysate pre incubated for 15 mins followed by ATP acyl phosphate probe addition and measured after 10 mins by LC-MS/MS analysis; format: subcellular
[6] = target: Protein kinase C zeta type (Homo sapiens, UniProt Q05513); test: Inhibition of PKCzeta in human HeLa cells lysate pre incubated for 15 mins followed by ADP acyl phosphate probe addition and measured after 10 mins by LC-MS/MS analysis; format: subcellular
[7] = target: T1, Serine/threonine-protein kinase Sgk3 (Homo sapiens, UniProt Q96BR1); test: Inhibition of SGK3 in human HeLa cells lysate pre incubated for 15 mins followed by ADP acyl phosphate probe addition and measured after 10 mins by LC-MS/MS analysis; format: subcellular
T1 sequence (Q96BR1 whole entry): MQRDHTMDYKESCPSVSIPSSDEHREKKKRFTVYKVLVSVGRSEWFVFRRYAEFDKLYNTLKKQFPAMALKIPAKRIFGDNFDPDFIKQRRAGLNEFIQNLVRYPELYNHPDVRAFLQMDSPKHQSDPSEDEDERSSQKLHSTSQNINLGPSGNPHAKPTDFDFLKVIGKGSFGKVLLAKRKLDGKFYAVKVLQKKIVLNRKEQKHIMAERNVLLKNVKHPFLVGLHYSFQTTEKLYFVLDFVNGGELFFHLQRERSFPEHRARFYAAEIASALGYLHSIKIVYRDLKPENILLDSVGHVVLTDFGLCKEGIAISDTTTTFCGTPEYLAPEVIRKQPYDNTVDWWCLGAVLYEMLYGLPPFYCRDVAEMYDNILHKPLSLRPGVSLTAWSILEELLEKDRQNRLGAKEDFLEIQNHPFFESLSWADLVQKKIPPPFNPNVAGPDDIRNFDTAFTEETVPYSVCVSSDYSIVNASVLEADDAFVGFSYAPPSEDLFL

[8] = target: T2, Ribosomal protein S6 kinase alpha-5 (Homo sapiens, UniProt O75582); test: Inhibition of MSK1 domain 1 in human HeLa cells lysate at 50 uM pre incubated for 15 mins followed by ADP acyl phosphate probe addition and measured after 10 mins by LC-MS/MS analysis relative to control; format: subcellular; conditions: time 25.0 min
[9] = target: T2, Ribosomal protein S6 kinase alpha-5; test: Inhibition of MSK1 domain 1 K1 site in human HeLa cells lysate at 10 uM pre incubated for 15 mins followed by ADP acyl phosphate probe addition and measured after 10 mins by LC-MS/MS analysis relative to control; format: subcellular; conditions: time 25.0 min
[10] = target: T3, Mitogen-activated protein kinase kinase kinase kinase 2 (Homo sapiens) (UniProt Q12851); test: Inhibition of GCK in human HeLa cells lysate at 2 uM pre incubated for 15 mins followed by ADP acyl phosphate probe addition and measured after 10 mins by LC-MS/MS analysis relative to control; format: subcellular; conditions: time 25.0 min
T3 sequence (whole entry): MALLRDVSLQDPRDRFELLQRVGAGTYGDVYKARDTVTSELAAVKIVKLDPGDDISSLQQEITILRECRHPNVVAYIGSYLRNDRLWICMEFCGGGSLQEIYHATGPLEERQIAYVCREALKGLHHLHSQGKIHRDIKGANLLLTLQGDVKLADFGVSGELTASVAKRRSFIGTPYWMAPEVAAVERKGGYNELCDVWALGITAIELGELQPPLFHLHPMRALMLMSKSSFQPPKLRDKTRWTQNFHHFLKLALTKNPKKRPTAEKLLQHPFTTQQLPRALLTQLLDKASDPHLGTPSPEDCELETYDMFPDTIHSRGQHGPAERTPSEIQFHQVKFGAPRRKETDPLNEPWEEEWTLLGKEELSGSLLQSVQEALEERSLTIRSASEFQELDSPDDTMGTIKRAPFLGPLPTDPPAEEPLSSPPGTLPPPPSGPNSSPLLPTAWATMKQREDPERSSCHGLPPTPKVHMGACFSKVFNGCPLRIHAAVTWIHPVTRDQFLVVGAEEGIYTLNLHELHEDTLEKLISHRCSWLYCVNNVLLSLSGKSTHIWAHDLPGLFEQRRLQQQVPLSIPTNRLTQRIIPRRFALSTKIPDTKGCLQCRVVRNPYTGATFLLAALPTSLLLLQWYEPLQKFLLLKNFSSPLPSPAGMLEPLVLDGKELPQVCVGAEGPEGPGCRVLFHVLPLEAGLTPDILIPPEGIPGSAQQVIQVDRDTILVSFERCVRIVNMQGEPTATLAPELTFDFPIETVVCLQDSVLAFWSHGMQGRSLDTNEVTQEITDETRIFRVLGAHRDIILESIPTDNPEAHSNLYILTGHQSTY

[11] = Inhibition of MSK1/2 in human HeLa cells lysate at 2 uM pre incubated for 15 mins followed by ADP acyl phosphate probe addition and measured after 10 mins by LC-MS/MS analysis relative to control; conditions: 25 min, condition cancer
[12] = Inhibition of KHS1/2 in human HeLa cells lysate at 10 uM pre incubated for 15 mins followed by ATP acyl phosphate probe addition and measured after 10 mins by LC-MS/MS analysis relative to control; conditions: 25 min, condition cancer
[13] = target: Mitogen-activated protein kinase 14 (Homo sapiens, UniProt Q16539); test: Inhibition of P38alpha interaction site in human HeLa cells lysate at 10 uM pre incubated for 15 mins followed by ATP acyl phosphate probe addition and measured after 10 mins by LC-MS/MS analysis relative to control; format: subcellular; conditions: time 25.0 min
[14] = target: Glycogen synthase kinase-3 beta (Homo sapiens, UniProt P49841); test: Inhibition of GSK3B isoform 2 in human HeLa cells lysate at 2 uM pre incubated for 15 mins followed by ATP acyl phosphate probe addition and measured after 10 mins by LC-MS/MS analysis relative to control; format: subcellular; conditions: time 25.0 min
[15] = target: Phosphatidylinositol 3-kinase catalytic subunit type 3 (Homo sapiens, UniProt Q8NEB9); test: Inhibition of PIK3C3 in human HeLa cells lysate at 2 uM pre incubated for 15 mins followed by ATP acyl phosphate probe addition and measured after 10 mins by LC-MS/MS analysis relative to control; format: subcellular; conditions: time 25.0 min
[16] = AUCinfinity in Sprague-Dawley rat at 2 mg/kg, po measured up to 8 hrs by LC-MS/MS analysis; format: ADME, organism-based; conditions: in vivo
In short: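 Sprague-Dawley rats given one intravenous dose or one oral dose of 2 mg/kg. Plasma drug concentrations were followed over time, with samples taken out to 8 hr after dosing. PK parameters (clearance, volume of distribution, half-life, oral bioavailability, Cmax) were calculated from these concentration–time data.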

T2 sequence (O75582 whole entry, looked up, the tested form may be a part): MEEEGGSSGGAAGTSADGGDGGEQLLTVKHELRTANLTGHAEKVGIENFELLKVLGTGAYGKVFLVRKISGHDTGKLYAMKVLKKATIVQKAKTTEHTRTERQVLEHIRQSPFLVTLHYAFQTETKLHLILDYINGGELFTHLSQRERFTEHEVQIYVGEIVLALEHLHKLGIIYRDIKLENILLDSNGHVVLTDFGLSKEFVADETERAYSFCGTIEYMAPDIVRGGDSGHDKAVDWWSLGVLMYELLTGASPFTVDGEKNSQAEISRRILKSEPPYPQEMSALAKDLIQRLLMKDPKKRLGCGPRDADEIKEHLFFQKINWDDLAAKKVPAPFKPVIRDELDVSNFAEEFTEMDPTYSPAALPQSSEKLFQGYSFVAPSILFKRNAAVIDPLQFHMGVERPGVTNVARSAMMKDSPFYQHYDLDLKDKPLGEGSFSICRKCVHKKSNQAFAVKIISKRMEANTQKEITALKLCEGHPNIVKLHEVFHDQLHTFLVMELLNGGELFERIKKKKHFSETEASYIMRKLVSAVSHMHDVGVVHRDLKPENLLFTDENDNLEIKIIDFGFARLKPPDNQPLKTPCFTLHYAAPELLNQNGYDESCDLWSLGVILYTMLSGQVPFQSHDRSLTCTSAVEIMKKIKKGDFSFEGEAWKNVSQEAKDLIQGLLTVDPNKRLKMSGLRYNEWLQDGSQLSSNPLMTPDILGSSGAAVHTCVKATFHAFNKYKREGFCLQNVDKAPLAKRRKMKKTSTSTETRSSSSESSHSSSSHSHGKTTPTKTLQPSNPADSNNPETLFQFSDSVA
Chain of Protein kinase C zeta type (Q05513 whole entry): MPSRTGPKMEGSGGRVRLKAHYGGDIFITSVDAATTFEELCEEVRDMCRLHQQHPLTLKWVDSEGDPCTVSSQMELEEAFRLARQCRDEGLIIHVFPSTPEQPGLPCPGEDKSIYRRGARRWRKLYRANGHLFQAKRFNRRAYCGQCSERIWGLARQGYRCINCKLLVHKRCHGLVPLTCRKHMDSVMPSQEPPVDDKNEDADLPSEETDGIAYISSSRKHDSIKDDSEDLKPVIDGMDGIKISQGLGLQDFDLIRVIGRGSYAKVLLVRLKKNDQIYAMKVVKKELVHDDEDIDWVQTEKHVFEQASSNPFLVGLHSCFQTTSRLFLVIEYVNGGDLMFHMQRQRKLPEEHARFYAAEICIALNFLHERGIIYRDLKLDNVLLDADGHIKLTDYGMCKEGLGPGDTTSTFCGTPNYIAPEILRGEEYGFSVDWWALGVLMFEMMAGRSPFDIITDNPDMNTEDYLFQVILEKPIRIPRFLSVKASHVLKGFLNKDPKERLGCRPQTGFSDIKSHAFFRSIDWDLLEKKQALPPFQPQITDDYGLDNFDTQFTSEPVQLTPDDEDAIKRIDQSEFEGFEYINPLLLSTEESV
Chain of Mitogen-activated protein kinase 14 (Q16539 whole entry, canonical isoform): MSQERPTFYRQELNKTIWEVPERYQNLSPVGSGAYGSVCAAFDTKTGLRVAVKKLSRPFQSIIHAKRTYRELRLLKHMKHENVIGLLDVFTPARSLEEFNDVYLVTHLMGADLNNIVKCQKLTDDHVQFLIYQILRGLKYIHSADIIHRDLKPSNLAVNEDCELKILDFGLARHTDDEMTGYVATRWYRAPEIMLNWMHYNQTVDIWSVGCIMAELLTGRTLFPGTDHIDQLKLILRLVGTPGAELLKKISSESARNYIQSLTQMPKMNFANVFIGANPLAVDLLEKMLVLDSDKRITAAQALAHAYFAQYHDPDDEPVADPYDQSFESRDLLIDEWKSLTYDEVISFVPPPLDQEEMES
Chain of Tyrosine-protein kinase CSK (P41240 whole entry): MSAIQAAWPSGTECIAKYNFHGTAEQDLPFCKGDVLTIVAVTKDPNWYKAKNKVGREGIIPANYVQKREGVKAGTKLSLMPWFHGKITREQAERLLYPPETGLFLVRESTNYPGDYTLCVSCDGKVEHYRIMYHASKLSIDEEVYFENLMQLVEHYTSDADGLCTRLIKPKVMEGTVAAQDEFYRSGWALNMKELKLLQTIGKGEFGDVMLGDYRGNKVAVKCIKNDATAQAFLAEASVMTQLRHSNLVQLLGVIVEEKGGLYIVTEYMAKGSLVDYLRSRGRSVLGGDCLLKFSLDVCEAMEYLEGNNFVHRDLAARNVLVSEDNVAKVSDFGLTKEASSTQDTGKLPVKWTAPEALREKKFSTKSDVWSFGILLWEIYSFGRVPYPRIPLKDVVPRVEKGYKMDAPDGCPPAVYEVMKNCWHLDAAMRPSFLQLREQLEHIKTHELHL
Chain of Ribosomal protein S6 kinase alpha-3 (P51812 whole entry): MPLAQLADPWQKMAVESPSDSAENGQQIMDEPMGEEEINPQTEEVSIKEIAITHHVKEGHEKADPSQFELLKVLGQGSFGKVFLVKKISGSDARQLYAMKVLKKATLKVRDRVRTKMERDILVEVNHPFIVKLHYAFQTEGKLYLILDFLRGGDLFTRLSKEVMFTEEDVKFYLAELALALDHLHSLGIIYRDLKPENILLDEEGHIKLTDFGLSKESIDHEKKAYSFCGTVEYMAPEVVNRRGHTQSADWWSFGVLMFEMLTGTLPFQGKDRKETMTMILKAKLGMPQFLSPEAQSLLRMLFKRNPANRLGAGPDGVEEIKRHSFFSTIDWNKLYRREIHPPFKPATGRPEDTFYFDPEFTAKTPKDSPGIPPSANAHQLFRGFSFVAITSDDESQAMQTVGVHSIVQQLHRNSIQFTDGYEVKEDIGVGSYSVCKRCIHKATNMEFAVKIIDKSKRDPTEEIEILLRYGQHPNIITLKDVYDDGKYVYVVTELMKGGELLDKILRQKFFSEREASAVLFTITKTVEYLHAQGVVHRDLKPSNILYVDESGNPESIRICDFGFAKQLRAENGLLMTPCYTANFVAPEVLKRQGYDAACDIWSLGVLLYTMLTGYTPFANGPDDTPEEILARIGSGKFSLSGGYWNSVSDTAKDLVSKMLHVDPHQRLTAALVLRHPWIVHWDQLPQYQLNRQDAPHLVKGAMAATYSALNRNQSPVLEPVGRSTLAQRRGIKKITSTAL
Chain of Glycogen synthase kinase-3 beta (P49841 whole entry, looked up, canonical isoform): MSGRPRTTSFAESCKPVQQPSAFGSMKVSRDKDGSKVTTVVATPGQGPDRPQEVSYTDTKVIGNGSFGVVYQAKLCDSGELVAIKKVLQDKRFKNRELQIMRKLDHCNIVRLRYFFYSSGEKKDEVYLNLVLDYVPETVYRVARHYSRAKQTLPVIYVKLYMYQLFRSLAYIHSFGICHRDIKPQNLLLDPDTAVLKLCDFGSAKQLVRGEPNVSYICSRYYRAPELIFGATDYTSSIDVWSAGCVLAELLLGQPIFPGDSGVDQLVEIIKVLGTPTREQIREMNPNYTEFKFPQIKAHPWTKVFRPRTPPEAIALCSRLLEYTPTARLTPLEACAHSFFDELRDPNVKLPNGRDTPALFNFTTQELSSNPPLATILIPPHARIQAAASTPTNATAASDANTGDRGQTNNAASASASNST
Chain of Phosphatidylinositol 3-kinase catalytic subunit type 3 (Q8NEB9 whole entry): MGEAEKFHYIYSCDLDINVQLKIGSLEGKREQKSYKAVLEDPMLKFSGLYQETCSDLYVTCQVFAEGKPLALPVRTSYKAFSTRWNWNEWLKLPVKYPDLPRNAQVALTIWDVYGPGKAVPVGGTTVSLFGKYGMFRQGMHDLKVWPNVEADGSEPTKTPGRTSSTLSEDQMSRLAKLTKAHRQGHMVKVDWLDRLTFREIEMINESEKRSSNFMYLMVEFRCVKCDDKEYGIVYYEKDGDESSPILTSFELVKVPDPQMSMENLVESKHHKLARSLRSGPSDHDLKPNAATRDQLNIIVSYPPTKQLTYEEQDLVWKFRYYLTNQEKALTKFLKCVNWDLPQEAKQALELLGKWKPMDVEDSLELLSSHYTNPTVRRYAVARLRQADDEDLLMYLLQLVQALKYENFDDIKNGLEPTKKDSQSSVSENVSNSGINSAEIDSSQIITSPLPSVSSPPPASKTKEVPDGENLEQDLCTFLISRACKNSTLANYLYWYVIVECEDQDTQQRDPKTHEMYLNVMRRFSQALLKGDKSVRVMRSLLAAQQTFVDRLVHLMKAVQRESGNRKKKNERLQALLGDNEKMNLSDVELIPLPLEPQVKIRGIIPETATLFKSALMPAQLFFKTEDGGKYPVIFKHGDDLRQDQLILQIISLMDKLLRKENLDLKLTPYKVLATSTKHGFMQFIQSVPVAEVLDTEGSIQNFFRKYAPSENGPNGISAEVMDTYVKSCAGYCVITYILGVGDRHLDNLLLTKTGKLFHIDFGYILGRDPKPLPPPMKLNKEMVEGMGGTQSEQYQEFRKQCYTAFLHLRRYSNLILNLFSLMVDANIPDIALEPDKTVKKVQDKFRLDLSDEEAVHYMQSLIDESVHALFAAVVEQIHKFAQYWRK
Chain of Eukaryotic elongation factor 2 kinase (O00418 whole entry): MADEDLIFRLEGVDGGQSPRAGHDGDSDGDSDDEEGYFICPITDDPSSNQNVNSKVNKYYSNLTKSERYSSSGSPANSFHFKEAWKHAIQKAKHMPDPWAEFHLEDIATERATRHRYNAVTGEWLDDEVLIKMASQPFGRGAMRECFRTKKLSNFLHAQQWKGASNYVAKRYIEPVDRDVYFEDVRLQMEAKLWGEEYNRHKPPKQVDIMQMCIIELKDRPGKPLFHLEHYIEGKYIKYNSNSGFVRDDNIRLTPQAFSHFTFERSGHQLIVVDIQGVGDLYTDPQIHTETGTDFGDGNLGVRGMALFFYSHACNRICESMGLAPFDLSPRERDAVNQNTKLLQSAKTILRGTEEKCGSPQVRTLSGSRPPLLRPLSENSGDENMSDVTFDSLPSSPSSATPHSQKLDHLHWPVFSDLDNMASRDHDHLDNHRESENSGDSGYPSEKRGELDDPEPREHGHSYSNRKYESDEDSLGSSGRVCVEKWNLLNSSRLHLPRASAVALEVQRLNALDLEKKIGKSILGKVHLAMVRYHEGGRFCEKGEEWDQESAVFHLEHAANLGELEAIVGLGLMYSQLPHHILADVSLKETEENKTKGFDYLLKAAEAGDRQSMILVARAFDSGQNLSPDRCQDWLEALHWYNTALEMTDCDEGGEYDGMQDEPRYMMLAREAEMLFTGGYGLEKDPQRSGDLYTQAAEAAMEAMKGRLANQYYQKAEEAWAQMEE

Compound: CCOc1cc(N2CCC(O)CC2)ccc1Nc1ncc2c(n1)N(C)c1ccccc1C(=O)N2C
- IC50 [1]: > 50 µM
- IC50 [2]: > 50 µM
- IC50 [3]: > 50 µM
- IC50 [4]: > 50 µM
- IC50 [5]: > 50 µM
- IC50 [6]: > 50 µM
- IC50 [7]: > 50 µM
- inhibition [8]: 6.4%
- inhibition [9]: 1.8%
- inhibition [10]: 22.6%
- inhibition at 2 µM [11]: 23.1%
- inhibition at 10 µM [12]: -11.1%
- inhibition [13]: 17.4%
- inhibition [14]: 7.8%
- inhibition [15]: -0.4%
- AUC(0-inf) [16]: 1.9 µM·h
